According to ChEMBL document CHEMBL2169760 (J Med Chem, 2012):
Each block holds one molecule with its values, some of them ahead of it. Activity calls are given as the source filed them. No cut-off for these calls is given here.

What was measured:
[1] = target: T1, Adenosine receptor A1 (Homo sapiens) (UniProt P30542); experiment: Activity at human A1 adenosine receptor expressed in CHO cells assessed as inhibition of forskolin-stimulated cAMP production at 10 uM after 30 min; type: functional, cell-based
T1 sequence (whole entry): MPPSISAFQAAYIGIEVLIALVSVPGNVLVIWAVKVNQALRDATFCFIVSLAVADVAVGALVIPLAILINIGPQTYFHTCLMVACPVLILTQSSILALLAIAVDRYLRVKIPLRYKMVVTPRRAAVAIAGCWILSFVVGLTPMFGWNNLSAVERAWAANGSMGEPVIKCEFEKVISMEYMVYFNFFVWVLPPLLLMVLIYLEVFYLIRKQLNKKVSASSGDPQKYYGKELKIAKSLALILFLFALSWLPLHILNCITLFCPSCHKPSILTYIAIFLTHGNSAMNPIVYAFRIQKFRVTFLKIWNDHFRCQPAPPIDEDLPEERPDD

[2] = target: T1, Adenosine receptor A1 (Homo sapiens); experiment: Displacement of [3H]R-PIA from human A1 adenosine receptor expressed in CHO cells at 10 uM after 60 min by Perkin Elmer Liquid Scintillation Analyzer; type: cell-based
[3] = target: T2, Adenosine receptor A1 (Homo sapiens, UniProt P30542); experiment: Displacement of [3H]R-PIA from human A1 adenosine receptor expressed in CHO cells after 60 min by Perkin Elmer Liquid Scintillation Analyzer; type: cell-based
T2 sequence (P30542 whole entry): T1 sequence (whole entry)

[4] = target: T3, Adenosine receptor A3 (Homo sapiens, UniProt P0DMS8); experiment: Displacement of [125I]I-AB-MECA from human A3 adenosine receptor expressed in CHO cells after 60 min Packard Cobra 2 gamma-counter; type: cell-based
T3 sequence (P0DMS8 whole entry): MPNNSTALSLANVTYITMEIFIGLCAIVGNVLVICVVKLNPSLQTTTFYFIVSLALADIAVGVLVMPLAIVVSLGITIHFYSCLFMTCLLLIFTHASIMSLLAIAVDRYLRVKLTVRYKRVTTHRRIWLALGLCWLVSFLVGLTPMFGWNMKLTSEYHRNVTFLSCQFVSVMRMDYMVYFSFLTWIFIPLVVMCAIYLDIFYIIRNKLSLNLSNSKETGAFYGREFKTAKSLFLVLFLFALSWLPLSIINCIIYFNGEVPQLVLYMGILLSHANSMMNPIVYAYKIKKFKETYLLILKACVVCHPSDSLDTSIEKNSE

[5] = target: T4, Adenosine receptor A2a (Homo sapiens, UniProt P29274); experiment: Displacement of [3H]CGS21680 from human A2a adenosine receptor expressed in HEK293 cells at 10 uM after 60 min by Perkin Elmer Liquid Scintillation Analyzer; type: cell-based
T4 sequence (P29274 whole entry): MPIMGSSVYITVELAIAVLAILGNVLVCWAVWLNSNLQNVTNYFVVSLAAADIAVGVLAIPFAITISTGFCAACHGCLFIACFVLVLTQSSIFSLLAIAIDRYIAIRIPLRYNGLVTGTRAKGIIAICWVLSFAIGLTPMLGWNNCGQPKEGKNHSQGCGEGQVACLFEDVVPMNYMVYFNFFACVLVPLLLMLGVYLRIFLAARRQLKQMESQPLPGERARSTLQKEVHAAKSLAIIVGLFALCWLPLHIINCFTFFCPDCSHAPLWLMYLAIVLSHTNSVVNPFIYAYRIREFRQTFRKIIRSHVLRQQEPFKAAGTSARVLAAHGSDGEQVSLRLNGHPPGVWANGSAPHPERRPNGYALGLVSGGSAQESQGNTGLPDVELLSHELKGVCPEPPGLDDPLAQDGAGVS

[6] = target: Adenosine receptors; A1 & A3 (Homo sapiens) (UniProt P30542+P0DMS8); experiment: Selectivity ratio of Ki for human A3 adenosine receptor to Ki for human A1 adenosine receptor
[7] = target: T4, Adenosine receptor A2a; experiment: Displacement of [3H]CGS21680 from human A2a adenosine receptor expressed in HEK293 cells after 60 min by Perkin Elmer Liquid Scintillation Analyzer; type: cell-based
[8] = organism: Homo sapiens; experiment: Selectivity ratio of Ki for human A2a adenosine receptor to Ki for human A1 adenosine receptor
[9] = test system: Mus musculus; experiment: Anticonvulsant activity in CF-1 albino mouse assessed as protection against subcutaneous metrazol-induced seizures at 3 mg/kg, ip; type: functional, organism-based; set-up: dose 3 mg/kg
Method in brief: (§1)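 Dosed i.p. at 0.01 ml/g from a DMSO stock diluted to 10% DMSO (v/v) final. Single doses tested in traditional MES or s.c. metrazol seizure tests at the time of peak effect. Scored qualitatively as number of animals protected from convulsions (groups of 4–8).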

[10] = test system: Mus musculus; experiment: Anticonvulsant activity in ip dosed CF-1 albino mouse administered as single dose after 1 hr by corneal kindled mouse test; type: functional, organism-based
Method in brief: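 Mice corneally kindled twice daily (3 mA, 3 s, about 12 days, tetracaine/saline drop before each stimulation) and re-stimulated the day before testing. Single i.p. dose given (n = 4 or 8), then challenged with 3 mA for 3 s at 1 h post-injection. EC50 (±SE) determined.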

[11] = test system: Mus musculus; experiment: Toxicity in ip dosed CF-1 albino mouse assessed as behavioral changes by rotarod test; type: organism-based; settings: in vivo
[12] = test system: Mus musculus; experiment: Anticonvulsant activity in CF-1 albino mouse assessed as protection against maximal electroshock-induced seizures at 1 mg/kg, ip by MES test; type: functional, organism-based; set-up: dose 1 mg/kg; method in brief: as §1
[13] = test system: Mus musculus; experiment: Anticonvulsant activity in CF-1 albino mouse assessed as protection against maximal electroshock-induced seizures at 3 mg/kg, ip by MES test; type: functional, organism-based; set-up: dose 3 mg/kg; method in brief: as §1
[14] = test system: Mus musculus; experiment: Anticonvulsant activity in ip dosed CF-1 albino mouse assessed as protection against 6 Hz psychomotor seizure after 1 hr by minimal clonic seizure test; type: functional; settings: CF-1, ip
Method in brief: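 Corneal 6 Hz stimulation (32 mA, 3 s, CC97) applied 1 h post-dose (time of peak effect). Absence of minimal clonic/automatistic behavior counted as protection.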

[15] = test system: Mus musculus; experiment: Anticonvulsant activity in CF-1 albino mouse assessed as protection against subcutaneous metrazol-induced seizures at 1 mg/kg, ip; type: functional, organism-based; set-up: dose 1 mg/kg; method in brief: as §1
[16] = test system: Mus musculus; experiment: Anticonvulsant activity in CF-1 albino mouse assessed as protection against maximal electroshock-induced seizures at 2 mg/kg, ip by MES test; type: functional, organism-based; set-up: dose 2 mg/kg; method in brief: as §1
[17] = test system: Mus musculus; experiment: Toxicity in ip dosed CF-1 albino mouse assessed as behavioral changes after 4 hrs by rotarod test; type: organism-based; settings: in vivo

SMILES: CC(C)[C@H](Nc1nc(Cl)nc2c1ncn2[C@H]1[C@H](O)[C@H](O)[C@@H]2C[C@@H]21)C1CC1
- inhibition [1]: 20.8%

SMILES: O[C@@H]1[C@H](O)[C@@H]2C[C@@H]2[C@H]1n1cnc2c(NC(C3CCCC3)C3CCCC3)nc(Cl)nc21
- inhibition [2]: 34%

SMILES: O[C@@H]1[C@H](O)[C@@H]2C[C@@H]2[C@H]1n1cnc2c(NC(C3CC3)C3CC3)ncnc21
- Ki [3]: 56.1 nM
- Ki [4]: 17 nM
- inhibition [5]: 38%

SMILES: O[C@@H]1[C@H](O)[C@@H]2C[C@@H]2[C@H]1n1cnc2c(N[C@H](C3CCC3)C3CC3)nc(Cl)nc21
- Ratio Ki [6]: 23
- inhibition [1]: 18.1%
- Ki [7]: 6.45 µM
- Ki [3]: 120 nM
- Ki [4]: 2790 nM
- Ratio Ki [8]: 53

SMILES: O[C@@H]1[C@H](O)[C@@H]2C[C@@H]2[C@H]1n1cnc2c(NC(C3CC3)C3CC3)nc(Cl)nc21
- Activity [9]: inactive
- EC50 [10]: 1.79 mg/kg
- TD50 [11]: > 30 mg/kg
- Activity [12]: inactive
- Activity [13]: inactive
- ED50 [14]: 2.74 mg/kg
- Activity [15]: inactive
- Activity [16]: inactive

SMILES: OC[C@H]1O[C@@H](n2cnc3c(NC4CCCC4)nc(Cl)nc32)[C@H](O)[C@@H]1O
- Activity [9]: inactive
- Activity [12]: inactive
- Activity [13]: inactive
- ED50 [14]: 0.12 mg/kg
- Activity [15]: inactive
- Activity [16]: inactive

SMILES: O[C@@H]1[C@H](O)[C@@H]2C[C@@H]2[C@H]1n1cnc2c(N[C@@H](c3ccccc3)C3CC3)nc(Cl)nc21
- inhibition [1]: -7.4%
- Ki [3]: 3000 nM
- Ki [4]: 790 nM
- inhibition [5]: 46%

SMILES: O[C@@H]1[C@H](O)[C@@H]2C[C@@H]2[C@H]1n1cnc2c(N[C@H](c3ccccc3)C3CC3)nc(Cl)nc21
- inhibition [2]: 50%
- inhibition [1]: -2.4%
- Ki [4]: 2200 nM
- inhibition [5]: 36%

SMILES: O[C@@H]1[C@H](O)[C@@H]2C[C@@H]2[C@H]1n1cnc2c(NCC(C3CC3)C3CC3)nc(Cl)nc21
- inhibition [1]: -9%
- inhibition [5]: 45%

SMILES: O=C(O)c1cnn(-c2nc(NC(C3CC3)C3CC3)c3ncn([C@H]4[C@H](O)[C@H](O)[C@@H]5C[C@@H]54)c3n2)c1
- Ki [3]: 1080 nM
- Ki [4]: 640 nM
- inhibition [5]: 17%

SMILES: NCCNC(=O)Cc1ccc(NC(=O)Cc2ccc(Nc3ncnc4c3ncn4[C@@H]3O[C@H](CO)[C@@H](O)[C@H]3O)cc2)cc1
- TD50 [17]: 0.14 mg/kg
- Activity [9]: inactive
- Activity [12]: inactive
- inhibition [1]: 94%
- Activity [13]: inactive
- ED50 [14]: 0.03 mg/kg
- Ki [4]: 12.4 nM
- Activity [15]: inactive
- Activity [16]: inactive

SMILES: O[C@@H]1[C@H](O)[C@@H]2C[C@@H]2[C@H]1n1cnc2c(N[C@@H](C3CCC3)C3CC3)nc(Cl)nc21
- inhibition [1]: 33.4%
- Ki [7]: 5.47 µM
- Ki [3]: 270 nM
- Ki [4]: 2930 nM

The next lines start with the values.

- inhibition [1]: 18.4%
SMILES: O[C@@H]1[C@H](O)[C@@H]2C[C@@H]2[C@H]1n1cnc2c(N[C@H](CC3CC3)C3CC3)nc(Cl)nc21

- inhibition [1]: 100%
SMILES: OC[C@H]1O[C@@H](n2cnc3c(NC4CCCC4)ncnc32)[C@H](O)[C@@H]1O

- Ki [7]: 2.23 µM
- Ki [3]: 488 nM
- Ki [4]: 182 nM
SMILES: O[C@@H]1[C@H](O)[C@@H]2C[C@@H]2[C@H]1n1cnc2c(NC(C3CC3)C3CC3)nc(I)nc21

- inhibition [1]: 57.9%
SMILES: CC[C@H](Nc1nc(Cl)nc2c1ncn2[C@H]1[C@H](O)[C@H](O)[C@@H]2C[C@@H]21)C1CC1

- Ki [3]: 210 nM
- Ki [4]: 70 nM
- inhibition [5]: 43%
SMILES: NNc1nc(NC(C2CC2)C2CC2)c2ncn([C@H]3[C@H](O)[C@H](O)[C@@H]4C[C@@H]43)c2n1

- inhibition [1]: 37.3%
SMILES: CC[C@@H](Nc1nc(Cl)nc2c1ncn2[C@H]1[C@H](O)[C@H](O)[C@@H]2C[C@@H]21)C1CC1

- inhibition [1]: 33.8%
SMILES: CC(C)[C@@H](Nc1nc(Cl)nc2c1ncn2[C@H]1[C@H](O)[C@H](O)[C@@H]2C[C@@H]21)C1CC1

- inhibition [1]: 24%
SMILES: O[C@@H]1[C@H](O)[C@@H]2C[C@@H]2[C@H]1n1cnc2c(N[C@@H](CC3CC3)C3CC3)nc(Cl)nc21

- Ki [7]: 4.11 µM
- Ki [3]: 730 nM
- Ki [4]: 490 nM
SMILES: COC(=O)c1cnn(-c2nc(NC(C3CC3)C3CC3)c3ncn([C@H]4[C@H](O)[C@H](O)[C@@H]5C[C@@H]54)c3n2)c1
